SMILES strings stand for the structures. Starred links: 1 amine or outer side, 2 acyl side, 3 side chain; linkers in the order of their positions; H or OH if unused. Non-standard residues stand in square brackets, D forms with d. Residues, ends and D or L forms follow the SMILES beside them. *: point of attachment. X7 = CC(=O)N(C(=O)/C=C/c1ccc(F)cc1)[C@@H](Cc1ccc(F)cc1)C(=O)*; X9 = CCC(=O)c1cccc(N([C@@H](Cc2ccc(F)cc2)C(=O)[*:2])[*:1])c1; X3 = CC(=O)N(C(=O)/C=C/c1ccccc1)[C@@H](Cc1ccc(F)cc1)C(=O)*; Phe(4-guanidino) = N=C(N)Nc1ccc(C[C@H](N)C(=O)O)cc1; Phe(4-F) = N[C@@H](Cc1ccc(F)cc1)C(=O)O; 1Nal = N[C@@H](Cc1cccc2ccccc12)C(=O)O; 2Nal = N[C@@H](Cc1ccc2ccccc2c1)C(=O)O; Tic = O=C(O)[C@@H]1Cc2ccccc2CN1; Orn = NCCC[C@H](N)C(=O)O; Thz = O=C(O)[C@@H]1CSCN1; βAla = NCCC(=O)O

One assay concerns the target T1, Proteinase-activated receptor 1 (Homo sapiens, UniProt P25116).
T1 sequence (P25116 whole entry): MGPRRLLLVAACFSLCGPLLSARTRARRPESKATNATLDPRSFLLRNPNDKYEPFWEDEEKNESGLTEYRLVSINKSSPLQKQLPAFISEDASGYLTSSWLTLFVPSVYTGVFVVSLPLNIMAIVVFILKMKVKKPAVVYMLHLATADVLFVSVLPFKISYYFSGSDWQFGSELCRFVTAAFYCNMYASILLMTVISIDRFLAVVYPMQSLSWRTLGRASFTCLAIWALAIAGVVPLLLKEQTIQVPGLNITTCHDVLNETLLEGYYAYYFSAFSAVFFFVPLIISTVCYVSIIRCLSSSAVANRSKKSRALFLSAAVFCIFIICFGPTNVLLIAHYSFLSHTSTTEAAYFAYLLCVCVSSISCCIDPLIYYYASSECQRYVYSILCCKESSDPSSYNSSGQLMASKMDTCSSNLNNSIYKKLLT
For `CC#Cc1ccccc1C(=O)N(C(C)=O)[C@@H](Cc1ccc(F)cc1)C(=O)N[C@@H](Cc1ccc(NC(=N)N)cc1)C(=O)N[C@@H](CC(C)C)C(=O)N[C@@H](CCCN=C(N)N)C(N)=O`, the IC50 (commonly the concentration needed to halve the response being measured) stood at 23 nM.
Turning to `CCC(=O)c1cccc(N(C(C)=O)[C@@H](Cc2ccc(F)cc2)C(=O)N[C@@H](Cc2ccc(NC(=N)N)cc2)C(=O)N[C@@H](CC(C)C)C(=O)N[C@@H](CCCN=C(N)N)C(=O)N[C@@H](CCCN=C(N)N)C(N)=O)c1` (Ac-[X9][Phe(4-guanidino)]LRR-NH2), 9 nM corresponded to half-maximal inhibition (IC50).
Same read-out and setting: in the case of `CC(=O)N(C(=O)/C=C/c1ccccc1)[C@@H](Cc1ccc(F)cc1)C(=O)N[C@@H](Cc1c[nH]cn1)C(=O)N[C@@H](CC(C)C)C(=O)N[C@@H](CCCN=C(N)N)C(N)=O` it was 470 nM.
For `CC(=O)N(C(=O)/C=C/c1ccccc1)[C@@H](Cc1ccc(F)cc1)C(=O)N[C@@H](CCCCN)C(=O)N[C@@H](CC(C)C)C(=O)N[C@@H](CCCN=C(N)N)C(N)=O`, the IC50 is 39 nM.
`CC(=O)N(c1cccs1)[C@@H](Cc1ccc(F)cc1)C(=O)N[C@@H](Cc1ccc(NC(=N)N)cc1)C(=O)N[C@@H](CC(C)C)C(=O)N[C@@H](CCCN=C(N)N)C(N)=O` returned an IC50 of 260 nM.
Same read-out and setting: in the case of `CC(=O)N(C(=O)/C=C/c1ccccc1)[C@@H](Cc1cccnc1)C(=O)N[C@@H](Cc1ccc(NC(=N)N)cc1)C(=O)N[C@@H](CC(C)C)C(=O)N[C@@H](CCCN=C(N)N)C(N)=O` it was 3440 nM; in that of `CC(=O)N(C(=O)/C=C/c1ccccc1)[C@@H](Cc1ccc(F)cc1)C(=O)N[C@@H](CCCN=C(N(C)C)N(C)C)C(=O)N[C@@H](CC(C)C)C(=O)N[C@@H](CCCN=C(N)N)C(N)=O`, 320 nM.
Same read-out and setting: in the case of `CC(=O)N(C(=O)c1cccc(C2CCCCC2)c1)[C@@H](Cc1ccc(F)cc1)C(=O)N[C@@H](Cc1ccc(NC(=N)N)cc1)C(=O)N[C@@H](CC(C)C)C(=O)N[C@@H](CCCN=C(N)N)C(N)=O` it was 2320 nM.
The compound `CC(=O)N(C(=O)/C=C/c1ccc(F)cc1)[C@@H](Cc1ccc(F)cc1)C(=O)N[C@@H](Cc1ccc(NC(=N)N)cc1)C(=O)N[C@@H](CC(C)C)C(=O)N[C@@H](CCCN=C(N)N)C(=O)N[C@@H](CCCN=C(N)N)C(N)=O` (X7-[Phe(4-guanidino)]LRR-NH2) displayed an IC50 of 19 nM.
As for `CC(=O)N(C(=O)/C=C/c1ccccc1)[C@@H](CC1CCCCC1)C(=O)N[C@@H](Cc1ccc(NC(=N)N)cc1)C(=O)N[C@@H](CC(C)C)C(=O)N[C@@H](CCCN=C(N)N)C(N)=O`, the IC50 was 93 nM.
On to `CC(=O)N(C(=O)/C=C/c1ccccc1)[C@@H](Cc1ccc(F)cc1)C(=O)N[C@@H](Cc1ccc(NC(=N)N)cc1)C(=O)N[C@@H](CC(C)C)C(=O)N[C@@H](CCCN=C(N)N)C(=O)N[C@@H](CCCN)C(N)=O` (X3-[Phe(4-guanidino)]LR[Orn]-NH2), for which the IC50 is 6.6 nM.
As for `CC(=O)N(C1CCCC1)[C@@H](Cc1ccc(F)cc1)C(=O)N[C@@H](Cc1ccc(NC(=N)N)cc1)C(=O)N[C@@H](CC(C)C)C(=O)N[C@@H](CCCN=C(N)N)C(N)=O`, the concentration for half-maximal inhibition (IC50) came to 370 nM.
`CC(=O)N(C(=O)/C=C/c1ccccc1)[C@@H](Cc1ccc(F)cc1)C(=O)N[C@@H](Cc1ccc(NC(=N)N)cc1)C(=O)N[C@@H](CC(C)C)C(N)=O` yielded a half-inhibitory concentration (IC50) of 110 nM.
`CC(=O)N(C(=O)/C=C/c1ccc(F)cc1)[C@@H](Cc1ccc(F)cc1)C(=O)N[C@@H](Cc1ccc(NC(=N)N)cc1)C(=O)N[C@@H](CC(C)C)C(=O)N[C@@H](CCCN=C(N)N)C(N)=O` (stereo in doubt; 62) gave an IC50 of 23 nM.
Regarding `CC(=O)N(C(=O)Cc1ccc2ccccc2c1)[C@@H](Cc1ccc(F)cc1)C(=O)N[C@@H](Cc1ccc(NC(=N)N)cc1)C(=O)N[C@@H](CC(C)C)C(=O)N[C@@H](CCCN=C(N)N)C(N)=O`, the concentration for half-maximal inhibition (IC50) worked out at 295 nM.
`CC(=O)N(C(=O)/C=C/c1ccccc1)[C@@H](Cc1ccc(F)cc1)C(=O)NC(=O)NCCC[C@H](NC(=O)[C@H](CC(C)C)NC(=O)[C@@H](N)CCCN=C(N)N)C(=O)O` gave an IC50 of 1040 nM.
Compound `CC(=O)N(c1ccc(F)cc1)[C@@H](Cc1ccc(F)cc1)C(=O)N[C@@H](Cc1ccc(NC(=N)N)cc1)C(=O)N[C@@H](CC(C)C)C(=O)N[C@@H](CCCN=C(N)N)C(N)=O` returned an IC50 of 350 nM.
As to `CC(=O)N(C(=O)/C=C/c1ccccc1)[C@@H](Cc1ccc(F)cc1)C(=O)N[C@@H](Cc1ccc(NC(=N)N)cc1)C(=O)N[C@@H](CC(C)C)C(=O)N[C@@H](CCCN)C(=O)CC(N)=O`, inhibition was half-maximal at 44 nM (IC50).
For `CCCCC/C=C/CC(=O)N(C(C)=O)[C@@H](Cc1ccc(F)cc1)C(=O)N[C@@H](Cc1ccc(NC(=N)N)cc1)C(=O)N[C@@H](CC(C)C)C(=O)N[C@@H](CCCN=C(N)N)C(N)=O`, the concentration for half-maximal inhibition (IC50) came to 35 nM.
Regarding `CC(=O)N(C(=O)COc1ccccc1)[C@@H](Cc1ccc(F)cc1)C(=O)N[C@@H](Cc1ccc(NC(=N)N)cc1)C(=O)N[C@@H](CC(C)C)C(=O)N[C@@H](CCCN=C(N)N)C(N)=O`, half-maximal inhibition (IC50) required 21 nM.
In the case of `CC(=O)N(C(=O)/C=C/c1ccc(C)cc1)[C@@H](Cc1ccc(F)cc1)C(=O)N[C@@H](Cc1ccc(NC(=N)N)cc1)C(=O)N[C@@H](CC(C)C)C(=O)N[C@@H](CCCN=C(N)N)C(N)=O` (stereo in doubt; 63), the half-maximal inhibitory concentration (IC50) is 43 nM.
With `CC(=O)N(C(=O)c1cc2ccccc2oc1=O)[C@@H](Cc1ccc(F)cc1)C(=O)N[C@@H](Cc1ccc(NC(=N)N)cc1)C(=O)N[C@@H](CC(C)C)C(=O)N[C@@H](CCCN=C(N)N)C(N)=O`, the IC50 was determined as 4330 nM.
`COc1ccc(C[C@H](NC(=O)[C@H](Cc2ccc(F)cc2)N(C(C)=O)C(=O)/C=C/c2ccccc2)C(=O)N[C@@H](CC(C)C)C(=O)N[C@@H](CCCN=C(N)N)C(N)=O)cc1` displayed an IC50 of 1180 nM.
`CC(=O)N(C(=O)/C=C/c1ccccc1)[C@@H](Cc1ccc(F)cc1)C(=O)N[C@@H](Cc1ccc(NC(=N)N)cc1)C(=O)N[C@@H](CC(C)C)C(=O)N[C@@H](CCCN=C(N)N)C(=O)N[C@@H](CCCN=C(N)N)C(N)=O` (X3-[Phe(4-guanidino)]LRR-NH2) came in with an IC50 of 7.5 nM.
`CC(=O)N(C(=O)CSc1ccccc1)[C@@H](Cc1ccc(F)cc1)C(=O)N[C@@H](Cc1ccc(NC(=N)N)cc1)C(=O)N[C@@H](CC(C)C)C(=O)N[C@@H](CCCN=C(N)N)C(N)=O`: half-maximal inhibition (IC50) required 19 nM.
Regarding `CC(=O)N(C(=O)c1ccc(-c2ccccc2)cc1)[C@@H](Cc1ccc(F)cc1)C(=O)N[C@@H](Cc1ccc(NC(=N)N)cc1)C(=O)N[C@@H](CC(C)C)C(=O)N[C@@H](CCCN=C(N)N)C(N)=O`, the concentration for half-maximal inhibition (IC50) amounted to 46 nM.
The same measure, in the same setting: in the case of `CC(=O)N(C(=O)/C=C/c1ccc(O)cc1)[C@@H](Cc1ccc(F)cc1)C(=O)N[C@@H](Cc1ccc(NC(=N)N)cc1)C(=O)N[C@@H](CC(C)C)C(=O)N[C@@H](CCCN=C(N)N)C(N)=O` it was 62 nM.

System in another assay: not listed separately
As to the kind of experiment: Concentration to stimulate human platelet aggregation. The class given is functional. Summed up: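 Peptides were added alone to gel-filtered human platelets, and aggregation was read by microtiter turbidity. EC₅₀ is the concentration stimulating 50% of maximum aggregation. N is the number of determinations. A peptide is called a partial agonist where maximum aggregation was not reached experimentally.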
Consider `CC(C)C[C@H](NC(=O)[C@H](Cc1ccc2ccccc2c1)NC(=O)[C@H](Cc1ccc(F)cc1)NC(=O)[C@@H](N)CO)C(=O)N[C@@H](CCCN=C(N)N)C(N)=O` (H-S[Phe(4-F)][2Nal]LR-NH2), for which the EC50 (as a rule, the concentration at which the effect is half-maximal) was 80 nM.
Consider `CC(C)C[C@H](NC(=O)[C@H](CC(C)C)NC(=O)[C@H](Cc1ccc(F)cc1)NC(=O)[C@@H](N)CO)C(=O)N[C@@H](CCCN=C(N)N)C(N)=O`, for which a half-maximal response (EC50) required 130 nM.
In turn, `CC(=O)NCCC(=O)N[C@@H](Cc1ccccc1)C(=O)N[C@@H](CC(C)C)C(=O)N[C@@H](CC(C)C)C(=O)N[C@@H](CCCN=C(N)N)C(N)=O` (Ac-[βAla]FLLR-NH2) came in with a concentration giving a half-maximal response (EC50) of 1800 nM.
For the compound `CC(C)C[C@H](NC(=O)[C@H](CC(C)C)NC(=O)[C@H](Cc1ccc(N)cc1)NC(=O)[C@@H](N)CO)C(=O)N[C@@H](CCCN=C(N)N)C(N)=O`, the concentration giving a half-maximal response (EC50) was 18000 nM.
`CC(C)C[C@H](NC(=O)[C@H](Cc1cccc2ccccc12)NC(=O)[C@H](Cc1ccc(F)cc1)NC(=O)[C@@H](N)CO)C(=O)N[C@@H](CCCN=C(N)N)C(N)=O` (H-S[Phe(4-F)][1Nal]LR-NH2): the concentration for a half-maximal effect (EC50) is 160 nM.
On to `CC(C)C[C@H](NC(=O)[C@@H]1Cc2ccccc2CN1C(=O)[C@H](Cc1ccc(F)cc1)NC(=O)[C@@H](N)CO)C(=O)N[C@@H](CCCN=C(N)N)C(N)=O` (H-S[Phe(4-F)][Tic]LR-NH2), for which a half-maximal effect (EC50) was put at 470 nM.
On the same count and under the same terms, in the case of `CC(C)C[C@H](NC(=O)[C@H](CC(C)C)NC(=O)[C@H](Cc1ccccc1)NC(=O)[C@@H](N)CO)C(=O)N[C@@H](CCCN=C(N)N)C(N)=O` it was 400 nM; in that of `CC(C)C[C@H](NC(=O)[C@H](CC(C)C)NC(=O)[C@H](Cc1ccc(I)cc1)NC(=O)[C@@H](N)CO)C(=O)N[C@@H](CCCN=C(N)N)C(N)=O`, 9270 nM; in that of `CC(C)C[C@H](NC(=O)[C@H](CC(C)C)NC(=O)[C@H](Cc1ccccc1)NC(=O)[C@@H]1CSCN1)C(=O)N[C@@H](CCCN=C(N)N)C(N)=O` (H-[Thz]FLLR-NH2), 46000 nM.
In turn, `CC(C)C[C@H](NC(=O)[C@H](CC(C)C)NC(=O)[C@H](CCc1ccccc1)NC(=O)[C@@H](N)CO)C(=O)N[C@@H](CCCN=C(N)N)C(N)=O` yielded an EC50 greater than 300000 nM.
Compound `CC(=O)N1CSC[C@H]1C(=O)N[C@@H](Cc1ccccc1)C(=O)N[C@@H](CC(C)C)C(=O)N[C@@H](CC(C)C)C(=O)N[C@@H](CCCN=C(N)N)C(N)=O` (Ac-[Thz]FLLR-NH2) showed a concentration giving a half-maximal response (EC50) greater than 300000 nM.
The compound `CC(C)C[C@H](NC(=O)[C@H](Cc1ccc(F)cc1)NC(=O)[C@H](Cc1ccc(F)cc1)NC(=O)[C@@H](N)CO)C(=O)N[C@@H](CCCN=C(N)N)C(N)=O` (H-S[Phe(4-F)][Phe(4-F)]LR-NH2) gave an EC50 of 100 nM.
`CC(C)C[C@H](NC(=O)[C@H](Cc1ccc(NC(=N)N)cc1)NC(=O)[C@H](Cc1ccc(F)cc1)NC(=O)[C@@H](N)CO)C(=O)N[C@@H](CCCN=C(N)N)C(N)=O` (H-S[Phe(4-F)][Phe(4-guanidino)]LR-NH2) came in with a half-maximal effective concentration (EC50) of 40 nM.
